NadD block – inhibitors of Staphylococcus aureus NadD | purified NadD enzyme, colorimetric absorbance read-out | actives 0.78% (n = 360,000) | inhibition, % at 20 µM | AID 602399; in the data active means inhibition above about 26%
ASAP1 inh – blocks human ASAP1-stimulated Arf1 GTP hydrolysis | Q9ULH1 | GDP FP detection | inhibition, % at 16.5 µM | actives 0.19% (n = 360,000); in the data active means inhibition above about 25%
Target sequence (Q9ULH1 325-724 limits assumed): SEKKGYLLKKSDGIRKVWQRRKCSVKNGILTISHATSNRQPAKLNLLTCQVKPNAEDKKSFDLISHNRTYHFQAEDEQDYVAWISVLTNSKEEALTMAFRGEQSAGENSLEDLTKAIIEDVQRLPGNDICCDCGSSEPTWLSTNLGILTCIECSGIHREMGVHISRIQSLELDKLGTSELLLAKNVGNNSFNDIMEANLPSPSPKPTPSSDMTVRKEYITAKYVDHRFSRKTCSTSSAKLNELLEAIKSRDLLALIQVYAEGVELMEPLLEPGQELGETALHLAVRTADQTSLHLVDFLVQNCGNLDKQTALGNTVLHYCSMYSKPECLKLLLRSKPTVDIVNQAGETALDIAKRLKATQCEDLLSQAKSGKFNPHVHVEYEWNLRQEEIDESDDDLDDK
rCAG binder – binds r(CAG) RNA repeats; r(CAG) RNA repeat, TO-PRO-1 dye displacement fluorescence; inhibition, % at 3 µM; actives 1.3% (n = 370,000); AID 651821;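 active means inhibition above the plate cutoff, the mean of all test compounds on that plate plus 3 SD, cut at about 35% in these data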;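 further: higher means more dye released from RNA so lower well fluorescence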
ARFGAP1 inhibitor – inhibitors of rat ARFGAP1; Q62848; Arfgap1-stimulated ARF1 GTP hydrolysis, GDP FP detection; inhibition, % at 16.5 µM; actives 0.26% (n = 360,000);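 active means inhibition above a per-plate limit, mean inhibition of low control wells plus 3 SD, cut at about 25% in these data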
Target sequence (Q62848 1-136 limits assumed): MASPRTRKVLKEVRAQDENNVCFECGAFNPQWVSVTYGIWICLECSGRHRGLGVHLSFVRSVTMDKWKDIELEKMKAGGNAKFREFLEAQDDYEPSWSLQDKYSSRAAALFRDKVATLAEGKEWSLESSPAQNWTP
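Assay system: purified rat His6-Arfgap1 residues 1-136 (GAP domain); Reagent: human Δ17 ARF1 bound to GTP; Dosing: 16.5 µM single point, 1.26% DMSO; Times: GTP hydrolysis reaction 2 h at 25 °C; Signal: FP, GDP Alexa 633 tracer displaced from anti-GDP antibody, 620/688 nm; Measure: % inhibition from polarization.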
rCAG bind conf – r(CAG) RNA repeat binding, confirmation; AID 652065; actives 70% (n = 4,300); shares compounds with rCAG binder; TO-PRO-1 dye displacement fluorescence; inhibition, % at 3 µM;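 active means inhibition above a per-plate cutoff, the mean inhibition of sample wells plus 3 SD, cut at about 35% in these data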;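 further: loss of TO-PRO-1 fluorescence as compound displaces dye from 1x1 AA loop RNA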
dCAG dye counter – counter-screen for rCAG RNA binders: DNA CAG dye complex inhibitors | shares compounds with rCAG binder | actives 94% (n = 4,300) | d(CAG) DNA oligo TO-PRO-1 dye displacement, fluorescence | AID 652068 | inhibition, % at 3 µM;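 active means inhibition above its plate's cutoff, the mean test-well inhibition plus 3 SD, cut at about 4.8% in these data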;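 further: hits displace the dye from DNA and so lower well fluorescence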
dCAG dye DR – counter-screen for rCAG binders: inhibitors of DNA CAG TO-PRO-1 complex. shares compounds with rCAG binder. DNA CAG/GTC duplex TO-PRO-1 dye displacement fluorescence. IC50, µM. actives 20% (n = 250); in the data active means IC50 below about 10 µM
A number is an active result; n = inactive; x = no result shown. In the library only some 2.2% were active in any assay of this set; here they are far more common.

SMILES | NadD block | ASAP1 inh | rCAG binder | ARFGAP1 inhibitor | rCAG bind conf | dCAG dye counter | others
COC(=O)[C@]12C[C@H](CC(=O)N3CCC(c4ccccc4)CC3)C(=O)N(CCc3ccc(OC)c(OC)c3)C1=C[C@H](C(C)(C)C)O[C@@H]2C | x | n | n | n | x | x
Brc1cc2c(cc1COc1ccc(-c3nn[nH]n3)cc1)OCO2 | n | n | 35 | n | n | 6.5
CCOc1ccc2nc(NC(=O)CSc3nc(-c4ccccc4)c(C#N)c(=O)[nH]3)sc2c1 | n | n | 83 | n | 88 | 69
COc1ccc(C#CCN(C)/C(N)=N/C(=O)OCc2ccccc2)cc1 | x | x | n | x | x | x
O=C(Cn1cc(COc2ccc3ccccc3c2)nn1)NS(=O)(=O)c1cccc(OC(F)F)c1 | n | n | 55 | n | 71 | 23 | dCAG dye DR=9.3
CCSc1ncc(Cl)c(C(=O)Nc2ccc(S(=O)(=O)Nc3onc(C)c3C)cc2)n1 | n | n | 54 | n | n | 6.9
O=C(CSc1cc([N+](=O)[O-])cc(S(=O)(=O)Cc2ccccc2)c1)NC1CC1 | n | n | 56.0 | n | n | 5.6
COCCCNc1cc(C)nc2ccccc12 | n | n | n | n | x | x
COc1ccc(-c2cnc3c(NC(C)=O)cc(-c4cccc(C(=O)NCCN(C)C)c4)cn23)cc1OC | n | n | n | n | x | x
Cc1ccc(C2c3[nH]c4ccccc4c3C[C@H]3C(=O)N(c4ccccc4C(=O)N4CCC[C@H]4C(=O)O)C(=O)N23)cc1 (stereo partly drawn) | n | n | 39 | n | 57 | 18
C=CCn1c(SCC(=O)NC2CCCC2)nc2scc(-c3ccco3)c2c1=O | n | n | n | n | x | x
CCOC(=O)C1=CC[C@@H](c2cccc(Br)c2)N(S(=O)(=O)c2ccc(F)cc2)[C@H]1c1cccc(Cl)c1 | x | n | n | n | x | x
O=C(O)c1ccccc1-c1ccccc1C(=O)Nc1ccc2c(c1)oc(=O)c1ccccc12 | n | n | 65.5 | n | 64.8 | 23.8
CC(C)(C)C(=O)Nc1cc2c3c(c1)CCC(=O)N3CCC2 | n | n | n | n | x | x
NC(c1ccccc1)c1csc(NC(=O)Nc2ccc(OC(F)(F)F)cc2)n1 (stereo not drawn) | n | n | 41 | n | 35 | 13
Cc1ccccc1S(=O)(=O)NC(=O)C1(C)CCN1C(=O)C1(c2ccc(Cl)cc2)CCC1 (stereo not drawn) | n | n | 48 | n | 37 | 8.8
COC(=O)Cc1nnn2c1CC(OC)c1cc(Br)ccc1-2 (stereo not drawn) | x | n | n | n | x | x
CCCCCCCCN1C(=O)N2Cc3cc(OC)ccc3C2CS1(=O)=O (stereo not drawn) | x | x | n | x | x | x
COc1ccc(NS(=O)(=O)c2cc([N+](=O)[O-])ccc2N/N=C\c2c(C)[nH]c3ccccc23)cc1 | n | n | n | n | x | x
CC1(OC(=O)C2CCCC2)C(=O)C=C2C=C3CCCCN3C=C2C1=O (stereo not drawn) | n | x | x | x | x | x
COC(=O)c1ccc(N2C(c3cc(OC)cc(OC)c3)=Cc3ccc(-c4ccc(C(N)=O)cc4)cc3C2CC(=O)C2CC2)cc1 (stereo not drawn) | n | n | n | n | x | x
NC(c1ccccc1)c1csc(NC(=O)Nc2ccccc2Oc2ccccc2)n1 (stereo not drawn) | n | n | n | n | x | x
CCOC(=O)c1cccc(NC(=O)CN(C)S(=O)(=O)c2ccc(C)c(C)c2)c1 | x | x | n | x | x | x
O=c1c2ccccc2nc(N/N=C/c2c(O)ccc3ccccc23)n1O | n | n | 35 | n | 71 | 30
O=Cc1ccc(/C=C2\c3ccccc3C(=O)N2c2ccccc2)o1 | x | n | 41 | n | n | 15
SMILES | NadD block | ASAP1 inh | rCAG binder | ARFGAP1 inhibitor | rCAG bind conf | dCAG dye counter | others
COc1ccccc1NS(=O)(=O)c1ccc(N/N=C/c2ccccc2OCC(=O)O)c([N+](=O)[O-])c1 | n | n | 92 | n | 90 | 67
CCOc1ccccc1N(CC(=O)NCCc1ccc(OC)c(OC)c1)S(=O)(=O)c1ccccc1 | n | n | 43 | n | n | n
O=c1cc(-c2ccccc2)[nH]n1-c1ccccc1 | n | n | 59 | n | n | n
O=C(NCC(c1cccs1)N1CCOCC1)c1ccccc1NS(=O)(=O)c1ccc(Cl)c([N+](=O)[O-])c1 (stereo not drawn) | n | n | 77.6 | n | 78.4 | 36.3
Cc1ccccc1C(=O)NNC(=S)Nc1cccc(C(F)(F)F)c1 | n | n | n | n | x | x
CCOc1ccc(CCN2C(=S)N([C@@H](Cc3ccc(O)cc3)CN3CCC[C@@H]3CN3C(=S)NC[C@@H]3Cc3ccccc3)C[C@@H]2Cc2ccccc2)cc1 | n | n | n | n | x | x
COC(=O)[C@]12C[C@H](CC(=O)N3CCSCC3)C(=O)N(Cc3ccco3)C1=C[C@H](C(C)(C)C)O[C@@H]2C | x | x | n | x | x | x
O=C(Nc1ccc(Cc2ccncc2)cc1)c1cccc([N+](=O)[O-])c1 | n | n | n | n | x | x
O=C(O)/C=C/c1cn(-c2ccccc2)nc1-c1cccc([N+](=O)[O-])c1 | n | n | n | n | x | x
O=C(COC(=O)c1ccc(NS(=O)(=O)c2cccs2)cc1O)NCc1ccccc1 | n | n | 38 | n | n | 6.4
CCCCCCCCN1C(=O)[C@H](CC(=O)NCCCN2CCCC2=O)C[C@@]2(C(=O)OC)CCCCC=C12 | n | n | n | n | x | x
CC(=O)c1c(O)c(C)c(O)c2c1OC1=CC(=O)C(C(C)=O)C(=O)[C@@]12C (stereo partly drawn) | n | n | 42 | n | n | n
Cc1cc(C(=O)N/N=C/c2cc(Cl)cc([N+](=O)[O-])c2O)c2ccccc2n1 | n | n | 56 | n | 53 | 16
COC(=O)c1ccccc1CSc1nsc(/C=C/N(C)C)c1C#N | n | x | x | x | x | x
Nc1c(N2CCCC2)cc(Cl)c2nonc12 | n | x | x | x | x | x
O=C(CC1S/C(=N/N=C/c2c[nH]c3ccccc23)NC1=O)Nc1ccccc1 (stereo not drawn) | n | n | 60 | n | 45 | 15
CNc1ccc(Br)cc(C(=O)/C=C/c2cc(OC)ccc2OC)c1=O | n | n | 43 | n | 38 | 16
O=C(O)CSc1nc(SCc2ccccc2Cl)nc2c1CCCC2 | n | n | 42 | n | 36 | 11 | dCAG dye DR=n
COc1ccc(S(=O)(=O)N(C(C)=O)c2ccc3oc(=O)sc3c2)cc1 | n | n | 44 | n | n | 6.0
Cc1n[nH]c(=O)c2c(NC(=O)CSc3nn(-c4ccc(F)cc4)c(=S)s3)oc(C)c12 | n | n | 40 | n | n | 13
CC(C)CC1NC(=O)c2cccnc2-n2c1nc1ccccc1c2=O (stereo not drawn) | n | n | n | n | x | x
